Screening data deposited in PubChem by The Scripps Research Institute Molecular Screening Center.
OX1R antag-1 = antagonists of human orexin 1 receptor (OX1R); inhibition, % at 6.6 µM; OX1R-expressing cells, FRET antagonist read-out; hit rate 1.8% among 330,000; AID 485270, 2010; Orexin/Hypocretin receptor type 1 (Homo sapiens), O43613; in the data active means inhibition mostly above about 38%, no sharp cut-off; inactive means mostly below about 40%
Target sequence (O43613 whole entry, looked up): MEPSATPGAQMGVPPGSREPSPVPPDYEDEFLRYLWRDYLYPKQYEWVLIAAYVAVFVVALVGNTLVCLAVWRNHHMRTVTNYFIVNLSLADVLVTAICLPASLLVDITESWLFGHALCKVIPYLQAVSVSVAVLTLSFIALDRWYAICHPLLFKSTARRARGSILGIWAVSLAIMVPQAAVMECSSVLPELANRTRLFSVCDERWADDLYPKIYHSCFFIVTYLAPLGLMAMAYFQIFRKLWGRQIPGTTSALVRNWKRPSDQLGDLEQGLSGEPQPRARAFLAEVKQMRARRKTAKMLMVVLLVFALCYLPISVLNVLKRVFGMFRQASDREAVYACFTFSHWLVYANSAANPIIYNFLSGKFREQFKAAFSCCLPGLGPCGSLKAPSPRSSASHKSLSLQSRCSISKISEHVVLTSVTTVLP
CHO parental Ca = ATP-evoked calcium signal inhibitors, parental CHO, primary screen, counter-screen for OX1R antagonist project, cell-based, fluorescence, Fluo-8 calcium dye | parental CHO-K1, ATP-induced calcium, Fluo-8 fluorescence | inhibition, % at 5.6 µM | hit rate 0.63% among 330,000 | AID 463079, 2010;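 active means inhibition above that plate's mean sample inhibition plus 3 SD, cut at about 26% in these data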
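Assay system – parental CHO cells · Reagent – ATP stimulus · Detection – intracellular calcium via Fluo-8 no-wash fluorescent dye · Evaluation – percent inhibition of ATP-evoked calcium rise, normalized to controls · Controls – ATP wells versus no-ATP DMSO wells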
TAAR1 antag = human TAAR1 antagonists, primary screen, Fluo-8 calcium fluorescence, CHO RD-HGA16 cells. hit rate 1.5% among 360,000. inhibition, % at 3 µM. antagonist;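 active means inhibition above a per-plate cutoff, the mean inhibition of test compounds on that plate plus 3 SD, cut at about 49% in these data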
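Material: RD-HGA16 CHO cells with stable hTAAR1 and Gα16; Dosing: single nominal final test compound concentration of 3 µM; Schedule: seeding 17-24 h prior, 75-min 37 °C, 30-min RT dye loading; Detection: kinetic Fluo-8 calcium fluorescence measurement; Measure: % inhibition from peak post-agonist over basal fluorescence ratio; Benchmarks: vehicle and agonist controls.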
TAAR1 agonist = human TAAR1 agonists, primary screen, Fluo-8 calcium fluorescence, CHO RD-HGA16 cells | Trace amine-associated receptor 1 (Homo sapiens), Q96RJ0 | vehicle wells 0%, saturating PEA agonist 100% | activation, % at 3 µM | hit rate 0.99% among 360,000;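 active means activation above the mean activation of all test compounds in the run plus 3 SD, cut at about 38% in these data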
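Benchmarks: low control DMSO, high control PEA (EC100); System: CHO RD-HGA16 cells carrying human TAAR1 plus Gα16; Detection: Fluo-8 fluorescence, 5 s baseline then 140 s kinetic read; Schedule: 17-24 h plating, Fluo-8 75 min 37 °C, 30 min RT; Read-out basis: % activation from peak over basal fluorescence ratio, DMSO-to-PEA scaled.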
OX1R antag-2 = OX1R (HCRTR1) antagonists, primary screen, fluorescence, CHO/OX1R cells, Fluo-8 calcium, orexin A; Fluo-8 calcium fluorescence; inhibition, % at 5 µM; hit rate 0.43% among 330,000;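 active means inhibition above its plate's threshold, mean inhibition of all tested compounds on the plate plus 3 SD, cut at about 37% in these data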
Of the large screens only hits and unclear results are named; the others gave an inactive call. Rows were chosen to be rich in hits. Some 4% of all compounds tested hit in one or more screens of this group.

O=C(NCc1ccccc1)c1cccc2c1C(=O)c1ccc(/C=C/c3ccccc3)cc1S2(=O)=O	TAAR1 antag 58
CC(=O)c1cccc(NC(=O)COC(=O)c2cccc(N3C(=O)c4ccccc4C3=O)c2)c1	TAAR1 antag 49
Cc1ccc(/C(N)=N/OC(=O)c2cccc(Cn3cc(C(F)(F)F)ccc3=O)c2)cc1	none
COC(=O)c1cccc(NC(=O)Nc2ccc(Cl)c(Cl)c2)c1	OX1R antag-1 69.0, OX1R antag-2 66.7
C#CCN(C[C@H]1[C@H](OC(=O)Nc2c(C)noc2C)[C@H](OC(=O)Nc2c(C)noc2C)C[C@H]2C(=O)N(c3ccccc3)C(=O)[C@@H]12)S(=O)(=O)c1ccc(C)cc1	none (no result: OX1R antag-1, CHO parental Ca, OX1R antag-2)
Cn1cc([N+](=O)[O-])c(C(=O)Nc2ccc(Br)cn2)n1	OX1R antag-1 50
Nc1n[nH]c2cc(=O)n(-c3ccc(Cl)cc3)nc12	OX1R antag-1 46
O=C(CCl)NC(Cc1ccccc1)C(=O)OCC(=O)c1ccc(-c2ccccc2)cc1 (stereo not drawn)	TAAR1 antag 60 (no result: OX1R antag-1, CHO parental Ca, OX1R antag-2)
O=C(CCCN1C(=O)/C(=C\c2cccs2)SC1=S)Nc1ccc(O)cc1	none
CCNC(=O)COc1ccc(F)cc1C(=O)c1cnn(-c2ccccc2)c1	none
COC(=O)C1=C(C)N(Cc2ccccc2C(F)(F)F)C(=NCc2cc(OC)c(OC)c(OC)c2)NC1c1cccc(C(F)(F)F)c1 (stereo not drawn)	none (no result: OX1R antag-1, CHO parental Ca, OX1R antag-2)
CC1CCN(C(=O)CCCC(=O)N2CCC(C)CC2)CC1	none
S=C1NCN(Cc2cccnc2)CN1c1cccc(Cl)c1	none
COc1ccc(CCn2c(C)cc(C(=O)COC(=O)c3ccc(O)cc3O)c2C)cc1	TAAR1 antag 65 (no result: OX1R antag-1, CHO parental Ca, OX1R antag-2)
CCn1c(C)cc(O)c(C(=O)Nc2cccc(Cl)c2)c1=O	none
COc1ccc(N2C(=O)c3n[nH]c(C(C)C)c3C2c2ccccc2)cc1 (stereo not drawn)	none (no result: OX1R antag-1, CHO parental Ca, OX1R antag-2)
O=C(COc1ccc(OCc2ccccc2)cc1)NC1CCOC1=O (stereo not drawn)	CHO parental Ca 38
Cc1cccc2sc(N3CCN(C(=O)c4cccs4)CC3)nc12	none
Oc1c(I)cc(Cl)c2cccnc12	OX1R antag-1 61.4, CHO parental Ca 41.2, OX1R antag-2 48.8
Cc1cccnc1Nc1ncnc(N)c1[N+](=O)[O-]	none
COc1ccc2c(c1)Cc1sc(NC(=O)c3cccs3)nc1-2	OX1R antag-1 67.9
CCc1nc2ccccc2c(NC(=O)CN2CC(C)CC(C)C2)c1C (stereo not drawn)	none
O=C(c1cc2sccc2n1Cc1ccc(F)cc1)N1CCN(c2nc3ccccc3s2)CC1	CHO parental Ca 37.1
COC(=O)c1cc(=O)c2c(ccc3oc(=O)ccc32)[nH]1	none (no result: OX1R antag-1, CHO parental Ca, OX1R antag-2)
COc1ccc(OC)c(COC(=O)c2cc([N+](=O)[O-])ccc2N2CCOCC2)c1	OX1R antag-1 32
O=C(COc1cccc2cccnc12)N/N=C/c1ccc(O)cc1	none
O=C(Nc1cccc(C(F)(F)F)c1)c1ccc(Cn2cc(Br)cn2)o1	TAAR1 antag 54, TAAR1 agonist 57
Cc1onc(-c2c(Cl)cccc2Cl)c1C(=O)N1CCc2ccccc21	OX1R antag-1 40
O=C(C1=C(c2ccccc2)C(=O)c2ccccc2C1=O)c1ccccc1	none (no result: OX1R antag-1, CHO parental Ca, OX1R antag-2)
Cc1ccc(S(=O)(=O)NC(=O)C2(C)CCN2C(=O)CC2CCCCC2)nc1 (stereo not drawn)	none (no result: OX1R antag-1, CHO parental Ca, OX1R antag-2)
COc1ccc(CCNC(=O)C(=O)NCC2OCCN2S(=O)(=O)c2cc(F)ccc2F)cc1 (stereo not drawn)	TAAR1 antag 55
COc1ccc(NC(=O)c2ccc(COc3ccccc3Br)o2)cc1OC	TAAR1 antag 80
CCN(CC)CCCNC(=O)CCC(=O)NNc1nc2ccccc2c2nc(C)nn12	none
O=C(Cn1cnc2c(nnn2Cc2ccccc2F)c1=O)OCc1ccccc1	CHO parental Ca 79.5, OX1R antag-2 68.5
COc1ccccc1N1CCN(C(=O)C2CCN(S(=O)(=O)c3ccc4c(c3)CC(C)N4C(C)=O)CC2)CC1 (stereo not drawn)	none
COc1ccc(C(C(=O)NCC2CCCO2)N(C(=O)CNC(=O)c2ccco2)c2cc(C)ccc2C)cc1OC (stereo not drawn)	none
Cc1ccc(-c2nn(-c3ccccc3)cc2CN(Cc2ccccc2)C(=O)c2ccco2)o1	TAAR1 antag 55.5
